According to PMC5473467 (Nature, 2017):

How the values were obtained:
C. parvum [1] = test: C. parvum High Content Imaging; type: cell-based; details: Cryptosporidium parvum, HCT-8, read-out: Cp HCI IC50
Outline: (§1)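 HCT-8 cells were kept in RPMI-1640 with 10% heat-inactivated horse serum. Oocysts were primed in 10 mM HCl in HBSS for 10 min at 37 °C, washed, then excysted in L-15/UltraCULTURE medium with 2 mM taurocholate, 10% horse serum and 200 μM ascorbate. Compound dilutions were made in taurocholate-free medium. EC50 came from ten-point threefold dose–response series.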

in vitro = type: cell-based; details: human, HepG2 CC50, 96 hours
CpPI(4)K (cgd8_4500) = biological target: T1, CpPI(4)K (cgd8_4500) (Cryptosporidium parvum, UniProt Q5CVD3); test: CpPI; type: biochemical, C. parvum; details: for IC50: Cp PI(4)K IC50, 3 μM ATP
T1 sequence (Q5CVD3 1-1114): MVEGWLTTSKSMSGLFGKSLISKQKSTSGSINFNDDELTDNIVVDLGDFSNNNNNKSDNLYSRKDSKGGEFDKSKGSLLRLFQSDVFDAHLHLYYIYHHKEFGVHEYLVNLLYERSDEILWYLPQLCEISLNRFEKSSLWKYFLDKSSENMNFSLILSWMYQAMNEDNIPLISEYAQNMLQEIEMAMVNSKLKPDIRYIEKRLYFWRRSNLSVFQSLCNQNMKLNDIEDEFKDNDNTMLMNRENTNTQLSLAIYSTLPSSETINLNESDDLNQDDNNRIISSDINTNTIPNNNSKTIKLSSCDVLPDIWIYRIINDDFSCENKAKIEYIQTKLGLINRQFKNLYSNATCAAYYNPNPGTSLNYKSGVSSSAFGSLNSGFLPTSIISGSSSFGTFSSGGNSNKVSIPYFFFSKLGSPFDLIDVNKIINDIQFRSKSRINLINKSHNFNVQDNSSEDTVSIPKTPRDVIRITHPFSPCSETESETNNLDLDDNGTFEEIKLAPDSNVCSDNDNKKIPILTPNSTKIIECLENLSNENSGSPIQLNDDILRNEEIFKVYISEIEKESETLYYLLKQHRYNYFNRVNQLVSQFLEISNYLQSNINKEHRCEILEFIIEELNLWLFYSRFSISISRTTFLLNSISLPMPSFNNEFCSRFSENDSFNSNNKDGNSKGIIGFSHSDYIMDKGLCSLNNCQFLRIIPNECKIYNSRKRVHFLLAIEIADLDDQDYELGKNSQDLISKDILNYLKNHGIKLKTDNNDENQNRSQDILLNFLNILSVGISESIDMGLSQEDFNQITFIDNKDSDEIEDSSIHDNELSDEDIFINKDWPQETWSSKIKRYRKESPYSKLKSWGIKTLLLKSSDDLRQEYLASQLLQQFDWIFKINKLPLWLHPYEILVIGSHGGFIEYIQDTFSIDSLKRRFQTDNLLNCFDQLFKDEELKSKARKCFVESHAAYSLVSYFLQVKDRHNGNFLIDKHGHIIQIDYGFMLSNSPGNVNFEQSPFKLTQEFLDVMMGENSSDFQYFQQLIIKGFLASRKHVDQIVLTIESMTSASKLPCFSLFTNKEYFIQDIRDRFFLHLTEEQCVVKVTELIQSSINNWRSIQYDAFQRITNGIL

C. parvum [2] = test: C. parvum cytopathic effect; type: cell-based, Cryptosporidium parvum; details: for EC50: Cryptosporidium parvum, HCT-8, read-out: Cp CPE EC50
Outline: as §1

Pf 3D7 = test: P. falciparum 3D7 growth inhibition; type: cell-based; details: Plasmodium falciparum, 3D7, read-out: Pf 3D7 IC50
C. hominis = C. hominis cytopathic effect; type: cell-based, Cryptosporidium hominis; details: for EC50: Cryptosporidium hominis, HCT-8, read-out: Ch CPE EC50
Outline: as §1

C. parvum UGA2 Fluc = test: Mouse model following tissue parasite load using whole-animal imaging; type: in vivo, IFN-γKO mice; details: 100 mg/kg daily from day 7

In the case of `CS(=O)(=O)c1ccc(-c2cnc(N)c(-c3ccc(C(F)(F)F)nc3)c2)cc1` [MMV390048], the IC50 (C. parvum [1]) is reported as 13.4 µM, the CC50 (in vitro) is reported as 26.2 ± 16.1 µM and the “inhibition of CpPI(4)K enzymatic activity” value (CpPI(4)K (cgd8_4500)) is reported as “do not inhibit”. For the same molecule, the IC50 (CpPI(4)K (cgd8_4500)) was 8.33 ± 2.35 µM, the “activity against C. parvum” value (C. parvum [2]) was “inactive” and the EC50 (C. parvum [2]) was 12.8 ± 6.26 µM. For the same molecule, the IC50 (Pf 3D7) was 0.042 ± 0.022 µM, the “activity against C. hominis” value (C. hominis) was “inactive” and the EC50 (C. hominis) was 11.8 ± 2.76 µM.
In the case of `CC(=O)Oc1ccccc1C(=O)Nc1ncc([N+](=O)[O-])s1` [Nitazoxanide], the “tissue load” value (C. parvum UGA2 Fluc) is reported as “no change”, the IC50 (C. parvum [1]) is reported as 2.93 ± 0.808 µM and the CC50 (in vitro) is reported as 12.7 ± 2.38 µM. It also gave an IC50 (CpPI(4)K (cgd8_4500)) of over 10 µM, an EC50 (C. parvum [2]) of 14.3 ± 7.13 µM and an IC50 (Pf 3D7) of over 10 µM. It also gave an EC50 (C. hominis) of over 20 µM.
